Assay results taken from ChEMBL document CHEMBL1142088, “Cumulative effects of several nonenzymatic mechanisms on the resistance of Pseudomonas aeruginosa to aminoglycosides” (2007).
Values after ≈ are worked out from the molar mass of the structure shown.

Experiments:
Format in all cases: functional
Pseudomonas aeruginosa [1] = experiment: Antibacterial activity against Pseudomonas aeruginosa FE57UZ with inactivated rplY, galU and mexZ genes […]
Pseudomonas aeruginosa [2] = experiment: Antibacterial activity against Pseudomonas aeruginosa FE10U with inactivated nuoG and galU genes by microdilution method
Pseudomonas aeruginosa [3] = experiment: Antibacterial activity against Pseudomonas aeruginosa FE53G with inactivated mexZ and nuoG genes by microdilution method
Pseudomonas aeruginosa [4] = experiment: Antibacterial activity against Pseudomonas aeruginosa FE57GUZ with inactivated rplY, nuoG, galU and mexZ genes […]
Pseudomonas aeruginosa [5] = experiment: Antibacterial activity against Pseudomonas aeruginosa FE57GU with inactivated rplY, nuoG and galU genes by […]
Pseudomonas aeruginosa [6] = experiment: Antibacterial activity against Pseudomonas aeruginosa FE63 containing inactivated rplY and PA5471 genes by microdilution method
Pseudomonas aeruginosa [7] = experiment: Antibacterial activity against Pseudomonas aeruginosa PAO1 by microdilution method
Pseudomonas aeruginosa [8] = experiment: Antibacterial activity against Pseudomonas aeruginosa FE57Z with inactivated rplY and mexZ genes by microdilution method
Pseudomonas aeruginosa [9] = experiment: Antibacterial activity against Pseudomonas aeruginosa FE49 with inactivated galU gene by microdilution method
Pseudomonas aeruginosa [10] = experiment: Antibacterial activity against Pseudomonas aeruginosa FE10 with inactivated nuoG gene by microdilution method
Pseudomonas aeruginosa [11] = experiment: Antibacterial activity against Pseudomonas aeruginosa FE53U with inactivated mexZ and galU genes by microdilution method
Pseudomonas aeruginosa [12] = experiment: Antibacterial activity against Pseudomonas aeruginosa FE60 containing inactivated mexXY gene by microdilution method
Pseudomonas aeruginosa [13] = experiment: Antibacterial activity against Pseudomonas aeruginosa FE57 with inactivated rplY gene by microdilution method
Pseudomonas aeruginosa [14] = experiment: Antibacterial activity against Pseudomonas aeruginosa FE57G with inactivated rplY and nuoG genes by microdilution method
Pseudomonas aeruginosa [15] = experiment: Antibacterial activity against Pseudomonas aeruginosa FE57 containing inactivated rplY gene with pARAL25 by microdilution method
Procedure, shortened: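 MIC for the rplY mutant carrying plasmid-borne rplY under the arabinose-inducible pBAD promoter. Cells grown with 150 μg/ml ticarcillin to keep the plasmid and 0.2% arabinose. Serial twofold dilution with about 10^4 bacteria per spot at 37°C.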

Pseudomonas aeruginosa [16] = experiment: Antibacterial activity against Pseudomonas aeruginosa FE64 containing inactivated rplY and mexXY genes by microdilution method
Pseudomonas aeruginosa [17] = experiment: Antibacterial activity against Pseudomonas aeruginosa FE53GU with inactivated mexZ, nuoG and galU genes by […]
Pseudomonas aeruginosa [18] = experiment: Antibacterial activity against Pseudomonas aeruginosa KJ7106 with inactivated PA5471 gene by microdilution method
Pseudomonas aeruginosa [19] = experiment: Antibacterial activity against Pseudomonas aeruginosa FE57U with inactivated rplY and galU genes by microdilution method
Pseudomonas aeruginosa [20] = experiment: Antibacterial activity against Pseudomonas aeruginosa FE53 with inactivated mexZ gene by microdilution method
Pseudomonas aeruginosa [21] = experiment: Antibacterial activity against Pseudomonas aeruginosa FE57GZ with inactivated rplY, nuoG and mexZ genes […]

Molecule	MIC (Pseudomonas aeruginosa [1])	MIC (Pseudomonas aeruginosa [2])	MIC (Pseudomonas aeruginosa [3])	MIC (Pseudomonas aeruginosa [4])	MIC (Pseudomonas aeruginosa [5])	MIC (Pseudomonas aeruginosa [6])	MIC (Pseudomonas aeruginosa [7])	MIC (Pseudomonas aeruginosa [8])	MIC (Pseudomonas aeruginosa [9])	MIC (Pseudomonas aeruginosa [10])	MIC (Pseudomonas aeruginosa [11])	MIC (Pseudomonas aeruginosa [12])	MIC (Pseudomonas aeruginosa [13])	MIC (Pseudomonas aeruginosa [14])	MIC (Pseudomonas aeruginosa [16])	MIC (Pseudomonas aeruginosa [17])	MIC (Pseudomonas aeruginosa [18])	MIC (Pseudomonas aeruginosa [19])	MIC (Pseudomonas aeruginosa [20])	MIC (Pseudomonas aeruginosa [21])	further results
NCC[C@H](O)C(=O)N[C@@H]1C[C@H](N)[C@@H](O[C@H]2O[C@H](CN)[C@@H](O)[C@H](O)[C@H]2O)[C@H](O)[C@H]1O[C@H]1O[C@H](CO)[C@@H](O)[C@H](N)[C@H]1O [AMIKACIN]	32 µg/mL (≈ 54.6 µM)	8 µg/mL (≈ 13.7 µM)	16 µg/mL (≈ 27.3 µM)	64 µg/mL (≈ 109 µM)	32 µg/mL (≈ 54.6 µM)	2 µg/mL (≈ 3.42 µM)	4 µg/mL (≈ 6.83 µM)	16 µg/mL (≈ 27.3 µM)	8 µg/mL (≈ 13.7 µM)	8 µg/mL (≈ 13.7 µM)	16 µg/mL (≈ 27.3 µM)	1 µg/mL (≈ 1.71 µM)	8 µg/mL (≈ 13.7 µM)	32 µg/mL (≈ 54.6 µM)	2 µg/mL (≈ 3.42 µM)	32 µg/mL (≈ 54.6 µM)	1 µg/mL (≈ 1.71 µM)	16 µg/mL (≈ 27.3 µM)	8 µg/mL (≈ 13.7 µM)	32 µg/mL (≈ 54.6 µM)	MIC (Pseudomonas aeruginosa [15]): 4 µg/mL (≈ 6.83 µM)
CO/N=C(\C(=O)N[C@@H]1C(=O)N2C(C(=O)[O-])=C(C[N+]3(C)CCCC3)CS[C@H]12)c1csc(N)n1 [CEFEPIME]	16 µg/mL (≈ 33.3 µM)	4 µg/mL (≈ 8.32 µM)	16 µg/mL (≈ 33.3 µM)	16 µg/mL (≈ 33.3 µM)	8 µg/mL (≈ 16.6 µM)	2 µg/mL (≈ 4.16 µM)	4 µg/mL (≈ 8.32 µM)	16 µg/mL (≈ 33.3 µM)	4 µg/mL (≈ 8.32 µM)	4 µg/mL (≈ 8.32 µM)	16 µg/mL (≈ 33.3 µM)	4 µg/mL (≈ 8.32 µM)	4 µg/mL (≈ 8.32 µM)	4 µg/mL (≈ 8.32 µM)	2 µg/mL (≈ 4.16 µM)	16 µg/mL (≈ 33.3 µM)	4 µg/mL (≈ 8.32 µM)	4 µg/mL (≈ 8.32 µM)	16 µg/mL (≈ 33.3 µM)	16 µg/mL (≈ 33.3 µM)	–
O=C(O)c1cn(C2CC2)c2cc(N3CCNCC3)c(F)cc2c1=O [CIPROFLOXACIN]	1 µg/mL (≈ 3.02 µM)	–	1 µg/mL (≈ 3.02 µM)	1 µg/mL (≈ 3.02 µM)	–	–	–	1 µg/mL (≈ 3.02 µM)	–	–	–	–	–	–	–	1 µg/mL (≈ 3.02 µM)	–	–	1 µg/mL (≈ 3.02 µM)	1 µg/mL (≈ 3.02 µM)	–
NC[C@H]1O[C@H](O[C@H]2[C@H](O)[C@@H](O[C@H]3O[C@H](CO)[C@@H](O)[C@H](N)[C@H]3O)[C@H](N)C[C@@H]2N)[C@H](O)[C@@H](O)[C@@H]1O [KANAMYCIN]	512 µg/mL (≈ 1060 µM)	256 µg/mL (≈ 528 µM)	256 µg/mL (≈ 528 µM)	1020 µg/mL (≈ 2110 µM)	512 µg/mL (≈ 1060 µM)	–	64 µg/mL (≈ 132 µM)	256 µg/mL (≈ 528 µM)	128 µg/mL (≈ 264 µM)	256 µg/mL (≈ 528 µM)	256 µg/mL (≈ 528 µM)	–	256 µg/mL (≈ 528 µM)	512 µg/mL (≈ 1060 µM)	–	512 µg/mL (≈ 1060 µM)	–	256 µg/mL (≈ 528 µM)	128 µg/mL (≈ 264 µM)	1020 µg/mL (≈ 2110 µM)	–
CCN[C@@H]1C[C@H](N)[C@@H](O[C@H]2OC(CN)=CC[C@H]2N)[C@H](O)[C@H]1O[C@H]1OC[C@](C)(O)[C@H](NC)[C@H]1O [NETILMICIN]	64 µg/mL (≈ 135 µM)	8 µg/mL (≈ 16.8 µM)	16 µg/mL (≈ 33.6 µM)	256 µg/mL (≈ 538 µM)	64 µg/mL (≈ 135 µM)	–	4 µg/mL (≈ 8.41 µM)	16 µg/mL (≈ 33.6 µM)	8 µg/mL (≈ 16.8 µM)	8 µg/mL (≈ 16.8 µM)	16 µg/mL (≈ 33.6 µM)	–	8 µg/mL (≈ 16.8 µM)	16 µg/mL (≈ 33.6 µM)	–	64 µg/mL (≈ 135 µM)	–	16 µg/mL (≈ 33.6 µM)	8 µg/mL (≈ 16.8 µM)	128 µg/mL (≈ 269 µM)	–
NC[C@H]1O[C@H](O[C@H]2[C@H](O)[C@@H](O[C@H]3O[C@H](CO)[C@@H](O)[C@H](N)[C@H]3O)[C@H](N)C[C@@H]2N)[C@H](N)C[C@@H]1O [TOBRAMYCIN]	4 µg/mL (≈ 8.56 µM)	2 µg/mL (≈ 4.28 µM)	2 µg/mL (≈ 4.28 µM)	8 µg/mL (≈ 17.1 µM)	4 µg/mL (≈ 8.56 µM)	0.5 µg/mL (≈ 1.07 µM)	0.5 µg/mL (≈ 1.07 µM)	2 µg/mL (≈ 4.28 µM)	1 µg/mL (≈ 2.14 µM)	1 µg/mL (≈ 2.14 µM)	2 µg/mL (≈ 4.28 µM)	0.25 µg/mL (≈ 0.535 µM)	1 µg/mL (≈ 2.14 µM)	2 µg/mL (≈ 4.28 µM)	0.5 µg/mL (≈ 1.07 µM)	4 µg/mL (≈ 8.56 µM)	0.25 µg/mL (≈ 0.535 µM)	2 µg/mL (≈ 4.28 µM)	1 µg/mL (≈ 2.14 µM)	4 µg/mL (≈ 8.56 µM)	MIC (Pseudomonas aeruginosa [15]): 0.25 µg/mL (≈ 0.535 µM)
GENTAMICIN	–	4 µg/mL	8 µg/mL	–	–	0.25 µg/mL	1 µg/mL	8 µg/mL	2 µg/mL	2 µg/mL	8 µg/mL	0.125 µg/mL	2 µg/mL	8 µg/mL	0.25 µg/mL	–	0.125 µg/mL	8 µg/mL	4 µg/mL	–	MIC (Pseudomonas aeruginosa [15]): 1 µg/mL
